{"data": "Measurements pooled from the literature", "CDK9": "Cyclin-dependent kinase 9 (CDK9, Homo sapiens, UniProt P50750)", "CDK9 with cyclin T1": "Cyclin-dependent kinase 9, with cyclin T1 (CDK9, Homo sapiens, UniProt P50750)", "note": "Compare with care: the assays were run in different laboratories."}
{"Structure (SMILES)": "CN1CCN(C(=O)c2ccc(NC(=O)Nc3ccc(N(C)c4ccnc(Nc5ccc(CS(C)(=O)=O)cc5)n4)cc3)cc2)CC1", "target": "CDK9", "test": "binding", "conditions": "1 µM", "endpoint": "remaining binding", "value": "69%"}
{"Structure (SMILES)": "CC(C)(C)c1cnc(CSc2cnc(NC(=O)C3CCN(C(=O)COCCOCCN4Cc5cc6c(cc5C4)C(=O)N(C4CCC(=O)NC4=O)C6=O)CC3)s2)o1 (stereo not drawn)", "target": "CDK9", "test": "protein level, degrader, western blot", "system": "TC-71", "conditions": "25 nM", "endpoint": "inhibition", "value": "80.7%"}
{"Structure (SMILES)": "CC#CC(=O)N1CCC[C@H]1c1nc(-c2ccc(C(=O)Nc3ccccn3)cc2)c2c(N)nccn12", "target": "CDK9", "test": "enzyme activity, inhibitor", "conditions": "1 µM", "endpoint": "inhibition", "value": "0%"}
{"Structure (SMILES)": "CC(C)(C)c1cnc(CSc2cnc(NC(=O)C3CCN(C(=O)CCOCCCN4Cc5cc6c(cc5C4)C(=O)N(C4CCC(=O)NC4=O)C6=O)CC3)s2)o1 (stereo not drawn)", "target": "CDK9", "test": "protein level, degrader, western blot", "system": "TC-71", "conditions": "25 nM", "endpoint": "inhibition", "value": "85.1%"}
{"Structure (SMILES)": "CNS(=O)(=O)c1ccc(Nc2ncc(C(F)(F)F)c(N3CCC[C@](C)(O)C3)n2)c(C)c1", "target": "CDK9", "test": "binding, competition with immobilised ligand", "conditions": "1 µM", "endpoint": "remaining binding", "value": "98%"}
{"Structure (SMILES)": "CC(C)(C)c1cnc(CSc2cnc(NC(=O)C3CCN(C(=O)CCCCCCCN4Cc5cc6c(cc5C4)C(=O)N(C4CCC(=O)NC4=O)C6=O)CC3)s2)o1 (stereo not drawn)", "target": "CDK9", "test": "protein level, degrader, western blot", "system": "TC-71", "conditions": "25 nM", "endpoint": "inhibition", "value": "94.4%"}
{"Structure (SMILES)": "C[C@]1(O)CCCN(c2nc(Nc3ccc(S(=O)(=O)N[C@H]4CC[C@H](CN5CCN(c6ccc(C7CCC(=O)NC7=O)cc6F)CC5)CC4)cc3Cl)ncc2C(F)(F)F)C1 (stereo partly drawn)", "target": "CDK9", "test": "binding, competition with immobilised ligand", "conditions": "1 µM", "endpoint": "remaining binding", "value": "100%"}
{"Structure (SMILES)": "COc1ccc2oc(-c3ccc4nc(N)oc4c3)c/c(=N\\c3ccccc3NC(=O)CCN)c2c1", "target": "CDK9 with cyclin T1", "test": "binding", "conditions": "1 µM", "endpoint": "remaining binding", "value": "93%"}
{"Structure (SMILES)": "CO[C@@H]1[C@H](N(C)C(=O)c2ccccc2)C[C@H]2O[C@]1(C)n1c3ccccc3c3c4c(c5c6ccccc6n2c5c31)C(=O)NC4", "target": "CDK9", "test": "enzyme activity, inhibitor", "conditions": "1 µM", "endpoint": "inhibition", "value": "3%"}
{"Structure (SMILES)": "Cc1ccc(NC(=O)c2ccnc(C(F)(F)F)c2)cc1-c1cc(OCCO)nc(N2CCOCC2)c1", "target": "CDK9", "test": "binding", "conditions": "1 µM", "endpoint": "remaining binding", "value": "100%"}
{"Structure (SMILES)": "CC(C)S(=O)(=O)c1ccc2nccc(Nc3ccc4sc(C5CCCC5)nc4c3)c2c1", "target": "CDK9 with cyclin T1", "test": "enzyme activity, inhibitor", "conditions": "1 µM", "endpoint": "activity vs control", "value": "98%"}
{"Structure (SMILES)": "N#Cc1ccc(NC(=O)Nc2ccccc2)cc1", "target": "CDK9", "test": "cell-free assay, competition with immobilised ligand", "conditions": "25 µM", "endpoint": "remaining binding", "value": "100%"}
